Assay results from different studies.
Target: Serine/threonine-protein kinase Sgk2 (SGK2, Homo sapiens, UniProt Q9HBY8)
Residues used in one study (Q9HBY8 1-367): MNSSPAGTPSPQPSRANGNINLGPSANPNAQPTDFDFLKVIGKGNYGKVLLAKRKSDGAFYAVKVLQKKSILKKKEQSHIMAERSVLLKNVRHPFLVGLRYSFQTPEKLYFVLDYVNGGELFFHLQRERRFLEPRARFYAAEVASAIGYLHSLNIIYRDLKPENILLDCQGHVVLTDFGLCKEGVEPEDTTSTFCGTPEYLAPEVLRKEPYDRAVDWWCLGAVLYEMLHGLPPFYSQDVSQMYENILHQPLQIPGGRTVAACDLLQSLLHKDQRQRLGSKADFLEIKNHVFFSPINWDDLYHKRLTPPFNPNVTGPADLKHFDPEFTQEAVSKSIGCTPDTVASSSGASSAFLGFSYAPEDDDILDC

| SMILES | test | conditions | remaining binding |
| --- | --- | --- | --- |
| COc1ncc2cc3ccccc3nc2c1C#N | cell-free assay, competition with immobilised ligand | 5 µM | 98% |
| CN(C)c1ncc(F)c(-c2cnn3ncccc23)n1 | binding | 1 µM | 72% |
| CCCOc1ccc([C@@H]2[C@@H](C(=O)O)[C@H](c3ccc4c(c3)OCO4)CN2CC(=O)Nc2c(CC)cccc2CC)cc1 | cell-free assay, competition with immobilised ligand | 1 µM | 69% |
| FC(F)(F)Oc1cccc(-c2cnc3ccc(-c4ccncc4)nn23)c1 | binding, competition with immobilised ligand | 5 µM | 77% |
| COc1ccc2c(c1)O[C@H](c1ccc(OC)c(OC)c1)C[C@@H]2NC(=O)C1(c2ccc3c(c2)OC(F)(F)O3)CC1 | cell-free assay, competition with immobilised ligand | 1 µM | 100% |
| CNC(=O)[C@@H]1CC[C@@H](n2c(-c3ccc4cnccc4c3)nc3ccc(C(=O)NCc4cccc(C(N)=O)c4)cc32)C1 | binding, competition with immobilised ligand | 1 µM | 100% |
| O=C(Nc1c[nH]nc1C(=O)NC1CCNCC1)c1cc(F)cc(F)c1 | binding, competition with immobilised ligand | 1 µM | 93% |
| CN(C)c1nccc(-c2cnn3ncccc23)n1 | binding | 1 µM | 75% |
| Cc1cnc(Nc2ccc(C(=O)N3CCC(N4CCCC4)CC3)cc2)nc1-c1cc2ccccc2s1 | binding, competition with immobilised ligand | 1 µM | 29% |
| Cc1cc(C)c(-n2ccn3nc(-c4cccnc4)cc23)cc1NC(=O)c1cc(C#N)cc(S(F)(F)(F)(F)F)c1 | cell-free assay, competition with immobilised ligand | 0.1 µM | 100% |
| O=C(c1ccc(Nc2nccc(-c3cc4ccccc4s3)n2)cc1)N1CCC(N2CCCC2)CC1 | binding, competition with immobilised ligand | 1 µM | 47% |
| c1cnn2ncc(-c3ccnc(N4CCC45COC5)n3)c2c1 | binding | 1 µM | 65% |
| Cc1nc(N2CC[C@@H](O)C2)ncc1-c1cc(C(F)(F)F)cc2[nH]ncc12 | binding, competition with immobilised ligand | 1 µM | 88% |
| Cc1cnn2ncc(-c3ccnc(N(C)C)n3)c2c1 | binding | 1 µM | 84% |
| O=C(NCCCN1CCOCC1)c1ccc(Nc2ncc(Cl)c(-c3ccc(Cl)s3)n2)cc1 | binding, competition with immobilised ligand | 1 µM | 100% |
| CC1CCCN1c1nccc(-c2cnn3ncccc23)n1 (centres unmarked) | binding | 1 µM | 94% |
| O=C(Nc1cccnn1)N1CC(C/C=C/c2cncc(Oc3ccc(C(F)(F)F)cn3)n2)C1 | cell-free assay, competition with immobilised ligand | 1 µM | 74% |
| COc1cnc(Nc2cccc(S(N)(=O)=O)c2)nc1N1CCN(c2ccccc2)CC1 | binding, competition with immobilised ligand | 1 µM | 82% |
| C[C@H]1CCN(c2nccc(-c3cnn4ncccc34)n2)C1 | binding | 1 µM | 65% |
| Cn1cc(Cl)c2c(Oc3c(F)cc(Nc4cc(Cl)nc(N)n4)cc3F)ccnc21 | cell-free assay, competition with immobilised ligand | 0.1 µM | 86% |
